# Hits are enriched below; roughly 5.9% of the tested compounds scored in any of these assays.
# T cruzi growth-1 – T. cruzi intracellular proliferation inhibitors, primary screen, cell-based, beta-gal Tulahuen parasites, NIH3T3 host, luminescence. T. cruzi beta-gal in NIH3T3, GalScreen luminescence, 90 h. inhibition, % at 8.34 µM. 77,000 tested, 5.9% active. AID 624255, 2012;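 active = mean inhibition above about 93%, with at least 55% of replicates each passing it, limit read from the data, passing the limit was not always enough; inconclusive = only one of those two conditions holds; inactive = neither condition holds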
# Pf Dd2 inh – P. falciparum Dd2 growth inhibitors, primary screen, SYBR Green fluorescence, single dose replicates; 72 h; hits give low values; activity change, % at 10 µM; 94,000 tested, 2.3% active; AID 1159554, 2015; in the data active = activity change below about -80%; inconclusive = no clear call, values can overlap the other calls
# IDH1 R132H inh – inhibitors of IDH1 R132H reductase, primary screen, biochemical, plate reader, single point; 70,000 tested, 0.18% active; Isocitrate dehydrogenase [NADP] cytoplasmic (Homo sapiens), O75874; inhibition, % at 10 µM; diaphorase/resazurin fluorescence, 60 min; in the data active = inhibition above about 34%; inconclusive = no clear call, values can overlap the other calls; inactive = below about 11%
# Target sequence (O75874 whole entry R132H): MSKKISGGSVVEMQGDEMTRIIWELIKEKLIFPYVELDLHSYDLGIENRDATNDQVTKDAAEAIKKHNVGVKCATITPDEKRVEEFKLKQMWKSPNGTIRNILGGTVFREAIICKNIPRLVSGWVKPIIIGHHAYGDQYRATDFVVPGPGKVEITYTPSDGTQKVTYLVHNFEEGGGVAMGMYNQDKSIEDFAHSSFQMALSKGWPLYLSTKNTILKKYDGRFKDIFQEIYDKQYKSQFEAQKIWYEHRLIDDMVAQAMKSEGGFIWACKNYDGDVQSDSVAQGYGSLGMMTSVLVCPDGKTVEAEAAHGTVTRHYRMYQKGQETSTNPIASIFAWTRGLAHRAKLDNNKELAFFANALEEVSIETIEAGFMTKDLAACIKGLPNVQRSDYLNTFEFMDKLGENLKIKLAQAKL
# KDM4C inh – inhibitors of GASC-1 (KDM4C) histone demethylase, primary screen, biochemical, single concentration HTS | GST-KDM4C 2-372, H3K9me3 peptide, LANCE TR-FRET | inhibition, % at 12.5 µM | 96,000 tested, 0.15% active | AID 720574, 2013;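 active = mean replicate inhibition above about 25%, with at least 55% of replicates also reaching it, limit read from the data, passing the limit was not always enough; inconclusive = only one of those two conditions met; inactive = neither condition met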
#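 Test system: N-terminal GST-fused human GASC-1 (KDM4C) fragment, residues 2-372; quantity: GASC-1 enzyme at 10 nM final in reaction; dosing: single dose; schedule: 30 min demethylation and 1 h detection at room temperature; signal: LANCE TR-FRET, excitation 340 nm, emissions 618 and 671 nm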
# T cruzi growth-2 – T. cruzi intracellular proliferation inhibitors, confirmation, cell-based, NIH3T3 host, beta-gal parasite, luminescence, cherry-pick; shares compounds with T cruzi growth-1; T. cruzi beta-gal in NIH3T3, GalScreen luminescence, 90 h; inhibition, % at 8.35 µM; 5,600 tested, 72% active;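 active = mean replicate inhibition above about 95% and at least 55% of replicates individually reaching it, limit read from the data; inconclusive = only one of the two criteria is met; inactive = neither criterion is met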
# T cruzi growth-3 – inhibitors of intracellular T. cruzi replication, confirmation, NIH3T3 host cells, beta-gal parasites, cherry-pick, set 2; T. cruzi beta-gal in NIH3T3, GalScreen luminescence, 90 h; inhibition, % at 2.09 µM; 5,600 tested, 21% active; AID 651740, 2012; shares compounds with T cruzi growth-1;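 active = mean inhibition above about 95%, with at least 55% of replicates also reaching it, limit read from the data; inconclusive = meets just one of the two conditions; inactive = meets neither condition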
# NIH3T3 tox – cytotoxicity in mouse NIH/3T3 fibroblasts, confirmation, cytotoxicity control for T. cruzi proliferation inhibitor project, cell-based, cherry-pick, single point; shares compounds with T cruzi growth-1; AID 651742, 2012; cytotoxicity (signal decrease), % at 8.35 µM; NIH/3T3 viability, CellTiter-Glo ATP luminescence, 90 h; 5,600 tested, 14% active;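 active = mean signal decrease across replicates above about 35% based on untreated-well scatter, with enough replicates individually passing, limit read from the data; inconclusive = no rule stated though some were filed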
# NIH3T3 tox 2 – NIH/3T3 fibroblast cytotoxicity, confirmation, cytotoxicity control, cell-based, cherry-pick, single point, set 2. shares compounds with T cruzi growth-1. NIH/3T3 viability, CellTiter-Glo ATP luminescence, 90 h. inhibition, % at 24.9 µM. 5,600 tested, 56% active. AID 651744, 2012;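 active = mean loss of cell viability signal at or above a set limit, and enough replicates individually reaching it; inconclusive = meets only the mean limit or only the replicate share; inactive = meets neither condition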
# A number is an active result; n = inactive; u = inconclusive; x = no result given.
SMILES,T cruzi growth-1,Pf Dd2 inh,IDH1 R132H inh,KDM4C inh,T cruzi growth-2,T cruzi growth-3,NIH3T3 tox,NIH3T3 tox 2
Cn1c(=O)c([N+](=O)[O-])c(NCc2ccco2)c2ccccc21,x,x,n,x,x,x,x,x
CN(C)CCCNC(=O)C[C@H]1CC[C@@H]2[C@H](COC[C@H](O)CN2CC2CCCC2)O1,u,x,x,n,n,n,n,n
CC(C)NC(=O)N1CCCCN2[C@H](C1)[C@@H](c1ccc(C#Cc3ccccc3F)cc1)[C@@H]2CO,n,n,x,n,x,x,x,x
C[C@H]1CCCCO[C@H](CN(C)CC2CCCCC2)[C@@H](C)CN([C@@H](C)CO)C(=O)c2cc(NC(=O)Nc3ccccc3)ccc2O1,n,n,x,n,x,x,x,x
C[C@@H]1CN([C@@H](C)CO)C(=O)c2cccc(NC(=O)c3ccc(-c4nccs4)cc3)c2O[C@H]1CN(C)CC1CCCCC1,99,n,n,n,117,n,n,n
C[C@H]1CN([C@@H](C)CO)C(=O)c2cccc(N(C)C)c2O[C@@H]1CN(C)Cc1ccc(C(F)(F)F)cc1,103,n,n,n,n,n,n,66
CN1C(=O)c2cc(NC(=O)c3ccc(F)c(F)c3)ccc2OC[C@@H]2O[C@@H](CC(=O)N[C@H]3CCN(Cc4ccccc4)C3)CC[C@H]21,99,x,x,n,u,n,n,n
C[C@@H]1CCCCO[C@@H](CN(C)Cc2ccc(Cl)c(Cl)c2)[C@@H](C)CN([C@H](C)CO)C(=O)c2cc(NC(=O)Nc3ccccc3)ccc2O1,n,n,x,x,x,x,x,x
COc1ccc(NC(=O)Cn2nc(C)c([N+](=O)[O-])c2C)c(OC)c1,x,x,n,x,x,x,x,x
C[C@H](CO)N1C[C@H](C)[C@@H](CN(C)S(=O)(=O)c2cn(C)cn2)Oc2cc(C#Cc3ccccc3)ccc2S1(=O)=O,105,n,n,n,106,n,n,50
C[C@@H]1CN([C@@H](C)CO)C(=O)c2cccc(NC(=O)C3CCCCC3)c2O[C@H]1CN(C)Cc1ccc(Oc2ccccc2)cc1,n,n,x,n,x,x,x,x
C[C@@H]1CN([C@@H](C)CO)C(=O)c2cc(NS(=O)(=O)c3ccc(F)cc3)ccc2O[C@@H](C)CCCCO[C@@H]1CN(C)Cc1ccc2c(c1)OCO2,119,n,n,n,106,n,n,97
C[C@@H]1CN([C@H](C)CO)S(=O)(=O)c2ccc(-c3ccccc3)cc2O[C@H]1CN(C)Cc1cccnc1,92,n,x,n,n,n,59,101
O=C(Nc1cc(F)ccc1F)N1CCCCN2[C@H](CO)[C@H](c3ccc(-c4ccccc4)cc3)[C@H]2C1,n,n,x,n,x,x,x,x
O=C1c2cccc3cccc(c23)C(=O)N1CCCSc1n[nH]c(-c2ccc(Cl)cc2)n1,x,x,n,x,x,x,x,x
CC(C)NC(=O)N(C)C[C@H]1Oc2c(NC(=O)C3CC3)cccc2C(=O)N([C@H](C)CO)C[C@H]1C,97,n,n,n,n,n,n,n
COc1ccc2c3c([nH]c2c1)[C@@H](CO)NCC31CCN(C(=O)Nc2ccc(F)cc2)CC1,x,n,x,n,x,x,x,x
Cc1ccccc1S(=O)(=O)N(C)C[C@@H]1OCc2ccccc2-c2ccccc2C(=O)N([C@H](C)CO)C[C@@H]1C,u,n,n,n,n,n,n,n
O=C(c1ccncc1)N1CCCCN2[C@H](CO)[C@H](c3ccc(C#Cc4ccccn4)cc3)[C@@H]2C1,n,n,x,n,x,x,x,x
Cc1ccc(S(=O)(=O)Nc2ccc3c(c2)C(=O)N([C@H](C)CO)C[C@H](C)[C@H](CN(C)C(=O)NC2CCCCC2)OCCCC[C@H](C)O3)cc1,118,n,x,n,105,n,n,n
O=C(NCCNC(=O)c1cc2ccccc2cc1O)c1cc2ccccc2cc1O,x,x,n,x,x,x,x,x
C[C@@H]1CN([C@H](C)CO)S(=O)(=O)c2ccc(C3=CCCCC3)cc2O[C@@H]1CN(C)Cc1ccncc1,110,n,n,n,100,n,n,67
